Laboratory results reported in ChEMBL document CHEMBL4808175 (J Med Chem, 2021).

Legend:
[1] = molecular target: T1, cGMP-specific 3',5'-cyclic phosphodiesterase (Homo sapiens, UniProt O76074); test: Inhibition of recombinant full length GST-tagged PDE5A1 (unknown origin) expressed in baculovirus infected Sf9 insect cells using TAMRA-cGMP as substrate incubated for 1.5 hrs by IMAP-FP assay
[2] = molecular target: T2, cGMP-dependent 3',5'-cyclic phosphodiesterase (Homo sapiens, UniProt O00408); test: Inhibition of recombinant full length GST-tagged PDE2A (unknown origin) expressed in baculovirus infected Sf9 insect cells using TAMRA-cGMP as substrate incubated for 1.5 hrs by IMAP-FP assay
Summary of the method: (§1)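 PDE enzymes incubated with compound or vehicle and 50 nM TAMRA-cGMP or FAM-cAMP substrate for 1.5 h at 30 °C. Activity read by IMAP fluorescence polarization. IC50 from 10 concentrations, at least two replicates each, fitted by four-parameter logistic. Dose–response repeated at least twice; mean of at least two experiments.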

[3] = molecular target: T3, cAMP and cAMP-inhibited cGMP 3',5'-cyclic phosphodiesterase 10A (Homo sapiens, UniProt Q9Y233); test: Inhibition of recombinant GST-tagged full length PDE10A2 (unknown origin) expressed in baculovirus infected Sf9 insect cells using TAMRA-cGMP as substrate incubated for 1.5 hrs by IMAP-FP assay; summary of the method: as §1
[4] = molecular target: T4, Dual specificity calcium/calmodulin-dependent 3',5'-cyclic nucleotide phosphodiesterase 1A (Homo sapiens, UniProt P54750); test: Inhibition of recombinant full length GST-tagged PDE1A (unknown origin) expressed in baculovirus infected Sf9 insect cells using FAM-cAMP as substrate incubated for 1.5 hrs by IMAP-FP assay; summary of the method: as §1
[5] = molecular target: T3, cAMP and cAMP-inhibited cGMP 3',5'-cyclic phosphodiesterase 10A; test: Inhibition of recombinant GST-tagged full length PDE10A2 (unknown origin) expressed in baculovirus infected Sf9 insect cells using FAM-cAMP as substrate incubated for 1.5 hrs by IMAP-FP assay; summary of the method: as §1
Homo sapiens [6] = species on record: Homo sapiens; test: Selectivity ratio of IC50 for recombinant full length GST-tagged PDE6C (unknown origin) expressed in baculovirus infected Sf9 insect cells to IC50 for recombinant full length GST-tagged PDE5A1 (unknown origin) expressed in baculovirus infected Sf9 insect cells using TAMRA-cGMP as substrate incubated for 1.5 hrs by IMAP-FP assay using TAMRA-cGMP as substrate incubated for 1.5 hrs by IMAP-FP assay
[7] = molecular target: T5, Dual 3',5'-cyclic-AMP and -GMP phosphodiesterase 11A (Homo sapiens, UniProt Q9HCR9); test: Inhibition of recombinant GST-tagged full length PDE11A4 (unknown origin) expressed in baculovirus infected Sf9 insect cells using FAM-cAMP as substrate incubated for 1.5 hrs by IMAP-FP assay; summary of the method: as §1
[8] = molecular target: 3',5'-cyclic-AMP phosphodiesterase 4B (Homo sapiens, UniProt Q07343); test: Inhibition of recombinant full length GST-tagged PDE4B2 (unknown origin) expressed in baculovirus infected Sf9 insect cells using FAM-cAMP as substrate incubated for 1.5 hrs by IMAP-FP assay; summary of the method: as §1
[9] = molecular target: T6, cGMP-inhibited 3',5'-cyclic phosphodiesterase 3A (Homo sapiens, UniProt Q14432); test: Inhibition of recombinant GST-tagged PDE3A (669 to end residues) (unknown origin) expressed in baculovirus infected Sf9 insect cells using FAM-cAMP as substrate incubated for 1.5 hrs by IMAP-FP assay; summary of the method: as §1
[10] = molecular target: High affinity cGMP-specific 3',5'-cyclic phosphodiesterase 9A (Homo sapiens, UniProt O76083); test: Inhibition of recombinant GST-tagged full length PDE9A2 (unknown origin) expressed in baculovirus infected Sf9 insect cells using substrate incubated for 1.5 hrs by IMAP-FP assay
[11] = molecular target: T4, Dual specificity calcium/calmodulin-dependent 3',5'-cyclic nucleotide phosphodiesterase 1A; test: Inhibition of recombinant full length GST-tagged PDE1A (unknown origin) expressed in baculovirus infected Sf9 insect cells using TAMRA-cGMP as substrate incubated for 1.5 hrs by IMAP-FP assay; summary of the method: as §1
[12] = molecular target: T2, cGMP-dependent 3',5'-cyclic phosphodiesterase; test: Inhibition of recombinant full length GST-tagged PDE2A (unknown origin) expressed in baculovirus infected Sf9 insect cells using FAM-cAMP as substrate incubated for 1.5 hrs by IMAP-FP assay; summary of the method: as §1
[13] = molecular target: High affinity 3',5'-cyclic-AMP phosphodiesterase 7A (Homo sapiens, UniProt Q13946); test: Inhibition of recombinant GST-tagged PDE7A (122 to end residues) (unknown origin) expressed in baculovirus infected Sf9 insect cells using FAM-cAMP as substrate incubated for 1.5 hrs by IMAP-FP assay; summary of the method: as §1
[14] = molecular target: T6, cGMP-inhibited 3',5'-cyclic phosphodiesterase 3A; test: Inhibition of recombinant GST-tagged PDE3A (669 to end residues) (unknown origin) expressed in baculovirus infected Sf9 insect cells using TAMRA-cGMP as substrate incubated for 1.5 hrs by IMAP-FP assay; summary of the method: as §1
[15] = molecular target: T1, cGMP-specific 3',5'-cyclic phosphodiesterase; test: Inhibition of PDE5A in HEK293 cells stably transfected with cGMP biosensor assessed as increase in SNP-induced intracellular cGMP level measured after 90 mins by luminescence assay; type: cell-based
[16] = molecular target: T5, Dual 3',5'-cyclic-AMP and -GMP phosphodiesterase 11A; test: Inhibition of recombinant GST-tagged full length PDE11A4 (unknown origin) expressed in baculovirus infected Sf9 insect cells using TAMRA-cGMP as substrate incubated for 1.5 hrs by IMAP-FP assay; summary of the method: as §1
[17] = molecular target: Cone cGMP-specific 3',5'-cyclic phosphodiesterase subunit alpha' (Homo sapiens, UniProt P51160); test: Inhibition of recombinant full length GST-tagged PDE6C (unknown origin) expressed in baculovirus infected Sf9 insect cells using TAMRA-cGMP as substrate incubated for 1.5 hrs by IMAP-FP assay; summary of the method: as §1
Homo sapiens [18] = species on record: Homo sapiens; test: Selectivity ratio of IC50 for recombinant GST-tagged full length PDE11A4 (unknown origin) expressed in baculovirus infected Sf9 insect cells to IC50 for recombinant full length GST-tagged PDE5A1 (unknown origin) expressed in baculovirus infected Sf9 insect cells using TAMRA-cGMP as substrate incubated for 1.5 hrs by IMAP-FP assay using TAMRA-cGMP as substrate incubated for 1.5 hrs by IMAP-FP assay
[19] = molecular target: High affinity cAMP-specific and IBMX-insensitive 3',5'-cyclic phosphodiesterase 8A (Homo sapiens, UniProt O60658); test: Inhibition of recombinant GST-tagged full length PDE8A1 (unknown origin) expressed in baculovirus infected Sf9 insect cells using FAM-cAMP as substrate incubated for 1.5 hrs by IMAP-FP assay; summary of the method: as §1

T5 sequence (Q9HCR9 whole entry): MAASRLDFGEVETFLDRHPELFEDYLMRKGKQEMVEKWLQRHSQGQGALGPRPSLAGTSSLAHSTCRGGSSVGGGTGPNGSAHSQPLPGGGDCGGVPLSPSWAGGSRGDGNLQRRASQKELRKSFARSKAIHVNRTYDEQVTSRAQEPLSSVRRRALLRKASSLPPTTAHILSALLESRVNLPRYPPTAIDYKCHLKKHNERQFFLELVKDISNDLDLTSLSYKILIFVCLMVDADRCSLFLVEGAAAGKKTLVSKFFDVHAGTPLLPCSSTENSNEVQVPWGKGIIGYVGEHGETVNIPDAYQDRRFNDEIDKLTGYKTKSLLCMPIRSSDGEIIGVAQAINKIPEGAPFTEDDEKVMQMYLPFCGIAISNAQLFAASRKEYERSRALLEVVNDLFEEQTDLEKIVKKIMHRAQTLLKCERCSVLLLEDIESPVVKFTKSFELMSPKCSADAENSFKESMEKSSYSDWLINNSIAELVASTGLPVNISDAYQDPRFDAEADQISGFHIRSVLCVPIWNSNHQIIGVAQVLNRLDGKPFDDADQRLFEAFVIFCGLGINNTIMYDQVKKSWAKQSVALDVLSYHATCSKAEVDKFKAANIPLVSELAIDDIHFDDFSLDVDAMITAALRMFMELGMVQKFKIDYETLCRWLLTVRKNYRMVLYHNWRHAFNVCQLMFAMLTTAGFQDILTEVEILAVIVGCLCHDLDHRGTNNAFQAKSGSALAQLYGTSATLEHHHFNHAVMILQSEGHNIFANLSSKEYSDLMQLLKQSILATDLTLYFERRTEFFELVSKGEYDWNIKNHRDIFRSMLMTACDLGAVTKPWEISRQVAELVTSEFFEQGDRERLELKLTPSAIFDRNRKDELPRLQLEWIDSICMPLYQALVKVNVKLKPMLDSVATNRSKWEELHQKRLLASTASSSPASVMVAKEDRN
T3 sequence (Q9Y233 whole entry): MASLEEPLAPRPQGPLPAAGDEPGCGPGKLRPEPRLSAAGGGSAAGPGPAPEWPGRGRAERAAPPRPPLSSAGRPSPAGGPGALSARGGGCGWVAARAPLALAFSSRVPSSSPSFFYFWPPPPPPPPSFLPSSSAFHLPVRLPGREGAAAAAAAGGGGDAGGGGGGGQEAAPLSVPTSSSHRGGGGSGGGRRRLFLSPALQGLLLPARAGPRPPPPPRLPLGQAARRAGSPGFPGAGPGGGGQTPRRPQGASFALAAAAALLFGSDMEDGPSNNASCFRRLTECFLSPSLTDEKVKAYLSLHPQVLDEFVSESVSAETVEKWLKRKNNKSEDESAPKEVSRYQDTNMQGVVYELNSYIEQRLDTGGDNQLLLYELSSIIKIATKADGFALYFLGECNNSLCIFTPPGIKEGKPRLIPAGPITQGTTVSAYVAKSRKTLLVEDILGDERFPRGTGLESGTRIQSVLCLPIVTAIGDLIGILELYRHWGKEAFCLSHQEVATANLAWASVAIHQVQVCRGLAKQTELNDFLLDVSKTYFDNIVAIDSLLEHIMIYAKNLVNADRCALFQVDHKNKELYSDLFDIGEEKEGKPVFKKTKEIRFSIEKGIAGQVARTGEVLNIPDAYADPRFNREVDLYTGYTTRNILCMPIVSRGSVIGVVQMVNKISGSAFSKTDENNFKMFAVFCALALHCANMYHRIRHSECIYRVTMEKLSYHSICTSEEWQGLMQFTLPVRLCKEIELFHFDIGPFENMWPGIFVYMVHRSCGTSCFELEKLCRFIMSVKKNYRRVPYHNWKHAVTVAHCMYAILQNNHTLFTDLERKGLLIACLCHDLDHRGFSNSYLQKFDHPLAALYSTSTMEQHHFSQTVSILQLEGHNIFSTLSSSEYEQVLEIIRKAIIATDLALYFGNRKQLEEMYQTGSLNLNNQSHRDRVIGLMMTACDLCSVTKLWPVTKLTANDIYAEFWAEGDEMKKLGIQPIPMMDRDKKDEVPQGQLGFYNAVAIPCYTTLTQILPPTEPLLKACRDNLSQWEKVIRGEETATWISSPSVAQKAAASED
T6 sequence (Q14432 whole entry): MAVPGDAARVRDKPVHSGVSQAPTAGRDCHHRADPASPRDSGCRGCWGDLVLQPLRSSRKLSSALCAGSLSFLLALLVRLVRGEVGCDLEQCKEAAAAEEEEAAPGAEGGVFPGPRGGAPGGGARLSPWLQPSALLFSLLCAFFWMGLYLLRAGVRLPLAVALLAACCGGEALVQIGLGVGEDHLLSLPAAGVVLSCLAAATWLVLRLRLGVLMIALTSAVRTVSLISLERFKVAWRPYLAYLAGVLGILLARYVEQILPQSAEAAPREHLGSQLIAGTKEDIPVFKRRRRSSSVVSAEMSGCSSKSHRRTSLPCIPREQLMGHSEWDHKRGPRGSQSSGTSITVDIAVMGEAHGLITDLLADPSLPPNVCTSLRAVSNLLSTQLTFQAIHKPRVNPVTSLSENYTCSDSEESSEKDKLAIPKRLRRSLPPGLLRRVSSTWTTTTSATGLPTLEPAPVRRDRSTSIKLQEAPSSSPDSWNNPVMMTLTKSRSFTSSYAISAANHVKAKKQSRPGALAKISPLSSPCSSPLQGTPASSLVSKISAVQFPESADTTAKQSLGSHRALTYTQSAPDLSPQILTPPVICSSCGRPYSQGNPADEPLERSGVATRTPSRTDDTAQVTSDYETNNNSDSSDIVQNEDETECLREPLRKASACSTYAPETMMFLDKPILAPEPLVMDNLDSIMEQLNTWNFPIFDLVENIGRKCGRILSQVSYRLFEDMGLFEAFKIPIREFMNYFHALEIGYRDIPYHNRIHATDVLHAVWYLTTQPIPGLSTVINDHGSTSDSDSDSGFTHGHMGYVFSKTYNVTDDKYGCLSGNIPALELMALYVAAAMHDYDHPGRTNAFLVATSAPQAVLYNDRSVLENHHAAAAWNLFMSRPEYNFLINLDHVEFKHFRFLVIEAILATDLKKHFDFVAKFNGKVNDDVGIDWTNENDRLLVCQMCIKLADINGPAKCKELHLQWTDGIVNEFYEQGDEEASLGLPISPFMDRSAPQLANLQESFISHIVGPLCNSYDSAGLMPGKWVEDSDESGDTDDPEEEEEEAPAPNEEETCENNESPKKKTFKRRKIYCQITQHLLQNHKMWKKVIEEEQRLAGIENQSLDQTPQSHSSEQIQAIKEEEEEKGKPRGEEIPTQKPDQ
T2 sequence (O00408 whole entry): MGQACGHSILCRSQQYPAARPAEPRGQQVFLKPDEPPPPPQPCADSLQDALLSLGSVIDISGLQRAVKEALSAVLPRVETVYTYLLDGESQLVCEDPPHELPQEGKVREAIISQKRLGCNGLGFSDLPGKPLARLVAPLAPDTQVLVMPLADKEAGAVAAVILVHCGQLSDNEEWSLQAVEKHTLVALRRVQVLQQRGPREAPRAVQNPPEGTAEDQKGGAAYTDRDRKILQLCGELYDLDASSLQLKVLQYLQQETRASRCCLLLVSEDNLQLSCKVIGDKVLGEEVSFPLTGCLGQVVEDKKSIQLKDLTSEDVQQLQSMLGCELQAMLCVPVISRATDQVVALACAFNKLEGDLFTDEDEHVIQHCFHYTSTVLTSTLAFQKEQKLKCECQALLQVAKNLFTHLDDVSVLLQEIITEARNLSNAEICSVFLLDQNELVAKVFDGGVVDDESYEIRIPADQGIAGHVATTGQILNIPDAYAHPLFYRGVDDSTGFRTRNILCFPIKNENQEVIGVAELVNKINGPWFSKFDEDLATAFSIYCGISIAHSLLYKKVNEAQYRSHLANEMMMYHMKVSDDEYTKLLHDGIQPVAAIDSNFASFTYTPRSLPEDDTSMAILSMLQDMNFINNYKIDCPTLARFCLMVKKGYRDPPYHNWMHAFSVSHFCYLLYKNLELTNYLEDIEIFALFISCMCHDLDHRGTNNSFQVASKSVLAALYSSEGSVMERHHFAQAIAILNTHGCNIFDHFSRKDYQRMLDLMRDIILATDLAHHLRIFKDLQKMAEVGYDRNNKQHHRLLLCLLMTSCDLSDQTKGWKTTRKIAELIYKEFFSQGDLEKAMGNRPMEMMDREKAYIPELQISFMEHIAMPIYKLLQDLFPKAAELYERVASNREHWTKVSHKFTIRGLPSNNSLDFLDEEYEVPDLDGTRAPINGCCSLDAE
T4 sequence (P54750 whole entry): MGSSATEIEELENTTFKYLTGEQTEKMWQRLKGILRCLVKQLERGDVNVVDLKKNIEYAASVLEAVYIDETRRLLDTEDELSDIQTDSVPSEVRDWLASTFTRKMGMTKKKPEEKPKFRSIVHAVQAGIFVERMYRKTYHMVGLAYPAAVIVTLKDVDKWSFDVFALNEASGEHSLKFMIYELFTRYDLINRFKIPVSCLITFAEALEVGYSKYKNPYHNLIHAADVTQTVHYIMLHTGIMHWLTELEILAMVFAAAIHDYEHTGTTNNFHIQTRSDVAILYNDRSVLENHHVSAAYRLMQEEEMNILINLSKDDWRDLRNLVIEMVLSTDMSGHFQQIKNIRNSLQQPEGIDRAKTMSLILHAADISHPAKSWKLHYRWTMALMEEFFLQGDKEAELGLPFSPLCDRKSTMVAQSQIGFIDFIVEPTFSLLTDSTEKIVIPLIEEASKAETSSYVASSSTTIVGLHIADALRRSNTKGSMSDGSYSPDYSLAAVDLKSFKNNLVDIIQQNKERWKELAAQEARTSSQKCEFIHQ
High affinity 3',5'-cyclic-AMP phosphodiesterase 7A, sequence (Q13946 whole entry): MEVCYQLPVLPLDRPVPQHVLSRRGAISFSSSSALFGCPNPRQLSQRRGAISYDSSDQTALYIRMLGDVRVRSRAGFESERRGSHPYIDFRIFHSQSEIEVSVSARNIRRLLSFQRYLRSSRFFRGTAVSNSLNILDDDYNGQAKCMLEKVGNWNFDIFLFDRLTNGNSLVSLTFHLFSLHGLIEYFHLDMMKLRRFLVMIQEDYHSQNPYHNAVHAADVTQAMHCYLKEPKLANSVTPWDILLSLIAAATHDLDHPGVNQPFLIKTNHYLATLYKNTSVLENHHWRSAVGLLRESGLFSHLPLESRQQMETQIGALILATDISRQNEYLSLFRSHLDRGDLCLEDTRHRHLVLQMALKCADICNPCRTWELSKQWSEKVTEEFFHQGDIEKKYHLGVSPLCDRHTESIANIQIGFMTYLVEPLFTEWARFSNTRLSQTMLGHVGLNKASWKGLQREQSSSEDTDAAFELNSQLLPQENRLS

`COc1ccc(C2CC(C(C)(C)C)=NN2c2ccc(C(=O)N3CCN(C)CC3)cc2)cc1` (stereo not drawn) showed an IC50 [1] of 0.09 µM.

Work on `COc1ccc(C2CC(c3ccccc3)=NN2c2ccc(C(=O)O)cc2)cc1F` (stereo not drawn) yielded an IC50 [1] of 1.19 µM.

With `COc1ccc(C2CC(c3ccccc3C)=NN2c2ccc(C(=O)N3CCOCC3)cc2)cc1` (stereo not drawn) the IC50 [1] was 0.029 µM.

`COc1ccc(C2CC(c3ccccc3)=NN2c2ccc(C(=O)N3CCN(C)CC3)cc2)cc1` (stereo not drawn) showed an IC50 [1] of 0.078 µM.

`COc1ccc(C2C3Cc4ccccc4C3=NN2c2ccc(C(=O)O)cc2)cc1` (stereo not drawn) was tested, and the IC50 [1] was 1.44 µM.

`CC(C)(C)C1=NN(c2ccc(C(=O)O)cc2)C(c2ccc(OC(F)(F)F)cc2)C1` (stereo not drawn) gave an IC50 [1] of 10 µM.

Work on `CCCCNC(=O)c1ccc(N2N=C(c3ccccc3C)CC2c2ccc(OC)cc2)cc1` (stereo not drawn) yielded an IC50 [1] of 0.28 µM.

Compound `COc1cc(C2CC(C(C)(C)C)=NN2c2ccc(C(=O)O)cc2)ccc1F` (stereo not drawn) has an IC50 [1] of 10.1 µM.

Work on `COc1ccc(C2CC(C(C)(C)C)=NN2c2ccc(C(=O)O)cc2)c(F)c1F` (stereo not drawn) yielded an IC50 [1] of 0.06 µM.

`COc1c(F)cc(C2CC(C(C)(C)C)=NN2c2ccc(C(=O)O)cc2)cc1F` (stereo not drawn) showed an IC50 [1] of 0.09 µM.

In the case of `CCCCNC(=O)c1ccc(N2N=C(c3ccccc3)CC2c2ccc(OC)cc2)cc1` (stereo not drawn), the IC50 [1] is reported as 0.41 µM.

Work on `COc1cc(C2CC(C(C)(C)C)=NN2c2ccc(C(=O)N3CCN(C)CC3)cc2)ccc1F` (stereo not drawn) yielded an IC50 [1] of 1.29 µM.

Compound `CCNC(=O)c1ccc(N2N=C(c3ccccc3)CC2c2ccc(OC)cc2)cc1` (stereo not drawn) has an IC50 [1] of 0.6 µM.

Work on `COc1ccc(C2CC(c3ccccc3C)=NN2c2ccc(C(=O)N3CCN(C)CC3)cc2)cc1` (stereo not drawn) yielded an IC50 [2] of 13.3 µM, an IC50 [3] of 49.5 µM and an IC50 [4] of over 10 µM. It also gave an IC50 [5] of 32.3 µM, a Ratio IC50 (Homo sapiens [6]) of over 476 and an IC50 [7] of 12.7 µM. For the same compound, the IC50 [8] was over 10 µM, the IC50 [9] was over 10 µM and the IC50 [10] was over 10 µM. The IC50 [11] was over 10 µM, the IC50 [1] was 0.021 µM and the IC50 [12] was 9.54 µM. For the same compound, the IC50 [13] was over 10 µM, the IC50 [14] was over 10 µM and the EC50 [15] was 18.4 µM. For the same compound, the IC50 [16] was 11.4 µM, the IC50 [17] was over 10 µM and the Ratio IC50 (Homo sapiens [18]) was 574. The IC50 [19] was over 10 µM.

For `COc1ccc(C2CC(C(C)(C)C)=NN2c2ccc(C(=O)O)cc2)cc1F` (stereo not drawn), the IC50 [1] was 0.59 µM.

`COc1ccc(C2CC(c3ccccc3C)=NN2c2ccc(C(=O)NCCO)cc2)cc1` (stereo not drawn) showed an IC50 [2] of over 50 µM, an IC50 [3] of over 100 µM and an IC50 [4] of over 10 µM. The IC50 [5] was over 100 µM, the Ratio IC50 (Homo sapiens [6]) was over 29 and the IC50 [7] was 13 µM. For the same compound, the IC50 [8] was over 10 µM, the IC50 [9] was over 10 µM and the IC50 [10] was over 10 µM. For the same compound, the IC50 [11] was over 10 µM, the IC50 [1] was 0.34 µM and the IC50 [12] was over 50 µM. The IC50 [13] was over 10 µM, the IC50 [14] was over 10 µM and the IC50 [16] was 13 µM. It also gave an IC50 [17] of over 10 µM, a Ratio IC50 (Homo sapiens [18]) of 38.4 and an IC50 [19] of over 10 µM.

In the case of `COc1ccc(C2CC(C(C)(C)C)=NN2c2ccc(C(=O)O)cc2)cc1Cl` (stereo not drawn), the IC50 [1] is reported as 0.9 µM.

Compound `CCOc1c(F)cc(C2CC(C(C)(C)C)=NN2c2ccc(C(=O)O)cc2)cc1F` (stereo not drawn) has an IC50 [1] of 0.2 µM.
